Measured values as given in the M2OR odorant receptor database.

Target: T1, UniProt Q8VG27
T1 sequence (whole entry): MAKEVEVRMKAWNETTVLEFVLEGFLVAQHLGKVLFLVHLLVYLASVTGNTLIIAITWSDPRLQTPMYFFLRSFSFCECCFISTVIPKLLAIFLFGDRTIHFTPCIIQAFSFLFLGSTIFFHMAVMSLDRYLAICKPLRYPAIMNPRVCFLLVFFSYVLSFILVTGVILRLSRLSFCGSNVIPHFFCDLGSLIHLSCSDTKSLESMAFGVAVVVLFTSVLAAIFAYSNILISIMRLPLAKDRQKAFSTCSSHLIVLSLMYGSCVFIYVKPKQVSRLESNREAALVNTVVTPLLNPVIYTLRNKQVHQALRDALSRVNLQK
Conditions: stereoisomer not certain
In short: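 Each entry records the cell line, G-protein, co-transfected protein and tags used. Methods varied with the source, often transient luciferase assays in mammalian cell lines. A receptor–molecule pair is called responsive (active) if the original authors judged its signal statistically different from baseline and non-responsive (inactive) otherwise.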

Structure (SMILES) | odorant receptor agonist call
CCCO | inactive
CCCCCCCCC=CC=O | inactive
CCC(C)O (centres undefined) | inactive
CCCCCCCOC(=O)C(C)C | inactive
C=CC(=O)CCCCC | inactive
C=CC(=C)CCC=C(C)C | inactive
OCCCCCCCCCO | inactive
COc1nccnc1C | inactive
CCCCCCC(C)O (centres undefined) | inactive
CCCCCCCCOC=O | inactive
CC(=O)C1(C)CC2=C(CCCC2(C)C)CC1C (centres undefined) | inactive
O=C(OCc1ccccc1)c1ccccc1O | inactive
CCc1ccc(O)cc1 | inactive
CCC(C)c1nccnc1OC (centres undefined) | inactive
COc1cnccn1 | inactive
CC=Cc1ccc(OC)cc1 | inactive
CCCC=O | inactive
C=C(C)C1CCC(C)C(O)C1 (centres undefined) | inactive
CCc1ncc(C)nc1CC | inactive
Cc1c(C)c(C)c(C=O)c(C)c1C | inactive

Structure (SMILES) | odorant receptor agonist call
CC(C)CCN | inactive
OCC=Cc1ccccc1 | inactive
CC1CCC(C(C)C)C(=O)C1 (centres undefined) | inactive
CCCCCC(C=O)=Cc1ccccc1 | inactive
COc1nccnc1C(C)C | inactive
CCSCC | inactive
CCc1occc(=O)c1O | inactive
CC(C)=CCCC(C)=CCOC(=O)C(C)C | inactive
CC(C)CS | inactive
CCc1ccccc1O | inactive
C=CC(C)=CCC=C(C)CCC=C(C)C | inactive
CC(=O)C=CC1=C(C)CCCC1(C)C | inactive
CC1(C)CC(=O)CC(=O)C1 | inactive
O=C(O)C1CCC1 | inactive
C=C(C)C1CC=C(C)CC1 (centres undefined) | inactive
CCCCCCC(=O)OCCCC | inactive
Cc1ccccc1OC(=O)C(C)C | inactive
CC(CC=O)CCCC(C)(C)O (centres undefined) | inactive
CCOC(=O)C(C)CC (centres undefined) | inactive
